For 1 compound, IC50 results are on record in ChEMBL document CHEMBL1127568, “A new series of PDGF receptor tyrosine kinase inhibitors: 3-substituted quinoline derivatives” (J Med Chem, 1994).

Assay [1] deals with Platelet-derived growth factor receptor (Homo sapiens, UniProt P09619+P16234). Kind of assay: Concentration required to inhibit phosphorylation of isolated human PDGF receptor by 50%; 0.3-1. Format: protein-complex assay. Put shortly:
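PDGF receptor from NIH 3T3 cell lysates (cells made quiescent 24 h in 0.5% calf serum), stimulated with 10 ng/mL PDGF for 30 min at 4 °C and immunoprecipitated on Protein A beads. Each compound ran in at least two dose-response assays.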

Assay [2] concerns the target Epidermal growth factor receptor (Homo sapiens, UniProt P00533). The assay is described as follows: Concentration required to inhibit phosphorylation of isolated human epidermal growth factor tyrosine kinase receptor by 50%.

Chain of Epidermal growth factor receptor (P00533 whole entry): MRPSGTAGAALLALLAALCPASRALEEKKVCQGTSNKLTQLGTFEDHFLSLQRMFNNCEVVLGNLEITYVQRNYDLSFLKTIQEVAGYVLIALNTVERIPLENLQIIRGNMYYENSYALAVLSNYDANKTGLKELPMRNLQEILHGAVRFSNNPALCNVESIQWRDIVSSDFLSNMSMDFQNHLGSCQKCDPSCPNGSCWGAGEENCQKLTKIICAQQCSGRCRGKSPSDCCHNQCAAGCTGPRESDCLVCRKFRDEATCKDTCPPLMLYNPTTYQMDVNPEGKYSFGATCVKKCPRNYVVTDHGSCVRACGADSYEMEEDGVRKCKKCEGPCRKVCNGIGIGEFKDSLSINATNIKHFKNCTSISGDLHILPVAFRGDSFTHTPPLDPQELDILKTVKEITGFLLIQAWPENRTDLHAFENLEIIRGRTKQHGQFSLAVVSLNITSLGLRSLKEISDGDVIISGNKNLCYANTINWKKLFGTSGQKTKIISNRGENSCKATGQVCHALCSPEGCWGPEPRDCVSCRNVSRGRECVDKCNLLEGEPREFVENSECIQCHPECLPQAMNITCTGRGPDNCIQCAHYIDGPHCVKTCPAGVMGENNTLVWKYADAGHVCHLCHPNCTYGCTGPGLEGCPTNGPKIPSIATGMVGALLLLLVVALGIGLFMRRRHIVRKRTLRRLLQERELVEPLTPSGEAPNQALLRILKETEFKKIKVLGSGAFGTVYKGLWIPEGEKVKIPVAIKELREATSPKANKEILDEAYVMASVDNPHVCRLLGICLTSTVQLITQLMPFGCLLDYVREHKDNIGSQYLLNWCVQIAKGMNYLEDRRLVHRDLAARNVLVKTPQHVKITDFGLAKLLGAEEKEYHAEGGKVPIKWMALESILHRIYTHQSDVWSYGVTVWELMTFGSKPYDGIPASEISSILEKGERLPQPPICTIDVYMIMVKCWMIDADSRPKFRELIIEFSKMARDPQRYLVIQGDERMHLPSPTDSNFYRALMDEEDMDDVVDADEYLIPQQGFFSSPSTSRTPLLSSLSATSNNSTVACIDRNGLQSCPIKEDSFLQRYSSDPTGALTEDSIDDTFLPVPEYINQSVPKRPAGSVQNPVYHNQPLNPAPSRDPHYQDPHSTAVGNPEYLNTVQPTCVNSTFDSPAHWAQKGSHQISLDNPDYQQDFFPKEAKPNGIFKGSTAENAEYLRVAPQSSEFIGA

In general, IC50 refers to the concentration that gives 50% inhibition. Low values mean greater potency in that assay, high ones weaker potency in that assay. `COc1cc2cc(C#CC3CCCCC3)cnc2cc1OC`: the IC50 in assay [1] was 1000 nM; in assay [2], over 20000 nM.
